Test results published in ChEMBL document CHEMBL1128562, “1-Phenyl-3-amino-1,2,3,4-tetrahydronaphthalenes and related derivatives as ligands for the neuromodulatory sigma 3 receptor: further structure-activity relationships” (J Med Chem, 1995).

Tests used:
[1] = target: D(3) dopamine receptor (Homo sapiens) (UniProt P35462); assay: Binding affinity against Dopamine receptor D3 by using [3H]- radioligand
[2] = Binding affinity against Sigma receptor type 3 by using [3H]-(-)-H2-PAT as radioligand; settings: Rattus norvegicus
[3] = target: D(2) dopamine receptor (Rattus norvegicus) (UniProt P61169); assay: Binding affinity against Dopamine receptor D2 by using [3H]- radioligand
Sequence of D(2) dopamine receptor (Rattus norvegicus) (P61169 whole entry): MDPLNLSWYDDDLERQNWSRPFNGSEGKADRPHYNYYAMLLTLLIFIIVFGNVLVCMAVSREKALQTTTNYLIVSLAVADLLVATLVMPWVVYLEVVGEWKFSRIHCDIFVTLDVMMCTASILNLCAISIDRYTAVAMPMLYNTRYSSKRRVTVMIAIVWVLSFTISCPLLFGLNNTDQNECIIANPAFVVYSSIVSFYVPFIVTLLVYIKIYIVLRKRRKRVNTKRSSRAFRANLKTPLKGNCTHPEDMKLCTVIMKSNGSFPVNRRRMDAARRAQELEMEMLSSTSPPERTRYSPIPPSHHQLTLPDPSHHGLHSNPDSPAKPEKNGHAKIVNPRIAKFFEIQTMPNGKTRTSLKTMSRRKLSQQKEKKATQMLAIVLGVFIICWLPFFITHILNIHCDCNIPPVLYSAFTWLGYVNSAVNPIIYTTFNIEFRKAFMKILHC
In short: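 D2 competition assay on rat corpus striatum homogenate (30 μg protein) in 10 mM Tris/150 mM NaCl, pH 7.4, at 30 °C for 90 min. Radioligand was 0.065 nM [3H]emonapride (YM-09151); 250 nM (+)-butaclamol defined nonspecific binding. Six to eight test concentrations spanning 0.01–10 000 nM, in triplicate. Sigmoidal-fit IC50 converted to K0.5 via IC50/(1 + L/KD); repeated twice, ± SEM.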

[4] = target: D(1A) dopamine receptor (Rattus norvegicus) (UniProt P18901); assay: Binding affinity against Dopamine receptor D1 by using [3H]SCH-23390 as radioligand
Sequence of D(1A) dopamine receptor (Rattus norvegicus) (P18901 whole entry): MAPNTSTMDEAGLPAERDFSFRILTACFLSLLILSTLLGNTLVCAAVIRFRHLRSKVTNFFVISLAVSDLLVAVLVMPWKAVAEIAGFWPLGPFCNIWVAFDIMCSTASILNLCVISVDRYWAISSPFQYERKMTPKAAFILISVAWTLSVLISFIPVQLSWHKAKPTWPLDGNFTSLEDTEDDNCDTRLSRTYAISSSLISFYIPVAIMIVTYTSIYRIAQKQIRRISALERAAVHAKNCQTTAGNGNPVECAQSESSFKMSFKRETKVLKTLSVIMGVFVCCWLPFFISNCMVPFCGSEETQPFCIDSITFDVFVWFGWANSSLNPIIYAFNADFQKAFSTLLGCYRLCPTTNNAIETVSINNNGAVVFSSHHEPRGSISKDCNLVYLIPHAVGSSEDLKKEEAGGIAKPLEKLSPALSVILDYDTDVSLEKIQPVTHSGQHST
In short: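 Rat corpus striatum homogenate (30 μg protein) in 10 mM Tris with 150 mM NaCl, pH 7.4. Incubated 30 min at 30 °C with 0.3 nM [3H]SCH-23390; 300 nM cis-(Z)-flupenthixol defined nonspecific binding. Test ligand at 6–8 concentrations (0.01–10 000 nM) in triplicate, then filtration and scintillation counting. IC50 from sigmoidal fit converted to K0.5 = IC50/(1 + L/KD); assay repeated twice, ± SEM.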

[5] = target: D(2) dopamine receptor (Rattus norvegicus) (UniProt P61169)
[6] = target: Sigma non-opioid intracellular receptor 1 (Rattus norvegicus) (UniProt Q9R0C9)
Sequence of Sigma non-opioid intracellular receptor 1 (Rattus norvegicus) (Q9R0C9 whole entry): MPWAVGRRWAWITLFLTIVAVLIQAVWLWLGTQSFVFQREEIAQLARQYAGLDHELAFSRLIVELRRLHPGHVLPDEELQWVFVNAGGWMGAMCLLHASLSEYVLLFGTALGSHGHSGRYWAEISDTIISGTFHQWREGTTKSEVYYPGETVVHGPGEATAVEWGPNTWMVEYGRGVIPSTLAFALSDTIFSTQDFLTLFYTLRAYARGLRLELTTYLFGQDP

[7] = target: D(1A) dopamine receptor (Rattus norvegicus) (UniProt P18901)

Sequence of D(3) dopamine receptor (Homo sapiens) (P35462 whole entry, looked up): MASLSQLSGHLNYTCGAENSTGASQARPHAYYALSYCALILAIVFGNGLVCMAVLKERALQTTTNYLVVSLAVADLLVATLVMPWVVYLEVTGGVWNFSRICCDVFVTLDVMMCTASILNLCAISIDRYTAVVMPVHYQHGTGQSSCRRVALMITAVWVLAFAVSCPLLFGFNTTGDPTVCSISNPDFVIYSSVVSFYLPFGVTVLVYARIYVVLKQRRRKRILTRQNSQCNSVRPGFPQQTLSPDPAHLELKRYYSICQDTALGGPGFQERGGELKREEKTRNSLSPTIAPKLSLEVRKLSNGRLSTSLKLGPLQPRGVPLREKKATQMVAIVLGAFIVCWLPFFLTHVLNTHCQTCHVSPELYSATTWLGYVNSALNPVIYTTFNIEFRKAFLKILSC

Ki 0.5 [1] [µM] | Ki 0.5 [2] [µM] | Ki 0.5 [3] [µM] | Ki 0.5 [4] [µM] | Ki 0.5 [5] [µM] | Ki 0.5 [6] [µM] | Ki 0.5 [7] [µM] | SMILES
> 1 | 0.12 | > 5 | > 5 | – | – | – | CN(C)[C@H]1CCc2ccccc2[C@H](c2ccccc2)C1
1 | 0.0218 | 5 | > 5 | – | – | – | CN(C)[C@@H]1CCc2ccccc2[C@@H](c2ccccc2)C1
0.3 | 0.0003 | – | – | 0.26 | 2 | 0.42 | CN(C)[C@@H]1Cc2cc(Cl)c(O)cc2[C@@H](c2ccccc2)C1
– | 2.53 | 5 | > 5 | – | – | – | c1ccc(CCCN[C@@H]2Cc3ccccc3[C@@H](c3ccccc3)C2)cc1
– | 1.05 | 1.6 | 1.53 | – | – | – | c1ccc(CCCCN[C@@H]2Cc3ccccc3[C@@H](c3ccccc3)C2)cc1
– | 0.28 | 0.24 | 0.44 | – | – | – | CN(CCCCc1ccccc1)[C@@H]1Cc2ccccc2[C@@H](c2ccccc2)C1
– | 0.15 | 0.37 | 0.054 | – | – | – | CN(CCc1ccccc1)[C@@H]1Cc2ccccc2[C@@H](c2ccccc2)C1
– | 0.3 | 0.54 | 0.38 | – | – | – | CN(CCCc1ccccc1)[C@@H]1Cc2ccccc2[C@@H](c2ccccc2)C1
> 1 | 0.0182 | > 5 | > 5 | – | – | – | CN(C)[C@@H]1Cc2ccccc2[C@@](C)(c2ccccc2)C1
> 1 | 0.98 | > 5 | > 5 | – | – | – | CN(C)[C@@H]1CCc2ccccc2[C@H]1c1ccccc1
> 1 | 0.035 | > 2.5 | > 5 | – | – | – | C[N+](C)(C)[C@@H]1Cc2ccccc2[C@@H](c2ccccc2)C1
> 1 | 1.3 | > 5 | > 5 | – | – | – | CN(C)[C@@H]1CCc2ccccc2[C@@H]1c1ccccc1
> 1 | 0.12 | > 5 | > 5 | – | – | – | CN[C@@H]1Cc2ccccc2[C@@H](c2ccccc2)C1
1 | 0.0025 | > 5 | > 2.5 | – | – | – | CN(C)[C@H]1Cc2ccccc2[C@@](C)(c2ccccc2)C1

SMILES | Ki 0.5 [1] [µM] | Ki 0.5 [2] [µM] | Ki 0.5 [3] [µM] | Ki 0.5 [4] [µM] | Ki 0.5 [5] [µM] | Ki 0.5 [6] [µM] | Ki 0.5 [7] [µM]
CN(C)[C@@H]1Cc2ccccc2[C@@H](c2ccccc2)C1 (stereo in doubt; 2) | 1 | 0.0011 | 5 | 2.5 | – | – | –
CN(C)[C@@H]1Cc2ccccc2[C@@H](c2ccccc2)C1 (stereo in doubt; (+)-2) | 1 | 0.0135 | > 5 | > 5 | – | – | –
CN(C)[C@@H]1Cc2ccccc2[C@@H](c2ccccc2)C1 (stereo in doubt; (-)-2) | > 1 | 0.0005 | > 5 | > 5 | – | – | –
CN(C)[C@@H]1Cc2ccccc2[C@H](c2ccccc2)C1 | – | 0.074 | – | – | – | – | –
